Measured values from different studies.
Each line is one published result; the experiments were not run side by side.
Target: Protein kinase C theta type (PRKCQ, Homo sapiens, UniProt Q04759)

Cc1cnc(Nc2ccc(C(=O)N3CCC(N4CCCC4)CC3)cc2)nc1-c1cc2ccccc2s1 — remaining binding (binding, competition with immobilised ligand; 1 µM): 27%
C[C@H]1CCN(c2nccc(-c3cnn4ncccc34)n2)C1 — remaining binding (binding; 1 µM): 100%
O=C(c1ccc(Nc2ncc(Cl)c(-c3cc4ccccc4s3)n2)cc1)N1CCC(N2CCCC2)CC1 — remaining binding (binding, competition with immobilised ligand; 1 µM): 23%
C=CC(=O)N1CCC(C(=O)NCC(=O)N2CCN(c3nc(-c4cnc(N)nc4C(F)F)nc(N4CCOCC4)n3)CC2)CC1 — remaining binding (binding, competition with immobilised ligand; 1 µM): 83%
N[C@@H]1CCN(c2nccc(-c3cnn4ncccc34)n2)C1 — remaining binding (binding; 1 µM): 100%
COc1cnc(Nc2cccc(S(N)(=O)=O)c2)nc1N1CCN(c2ccccc2)CC1 — remaining binding (binding, competition with immobilised ligand; 1 µM): 94%
O=C(NC[C@@H]1[C@H]2CN(C(=O)OCc3cc(C(F)(F)F)cc(C(F)(F)F)c3)C[C@@H]12)c1ccc2[nH]nnc2c1 — remaining binding (cell-free assay, competition with immobilised ligand; 1 µM): 100%
O=C(Nc1c[nH]nc1C(=O)NC1CCNCC1)c1cc(F)cc(F)c1 — remaining binding (binding, competition with immobilised ligand; 1 µM): 100%
CCOCCn1cc(C(=O)Nc2ccc(-n3nc(-c4cccnc4)cc3C(F)(F)F)cn2)ccc1=O — remaining binding (cell-free assay, competition with immobilised ligand; 1 µM): 73%
O=C(NCCCN1CCOCC1)c1ccc(Nc2nccc(-c3cc4ccccc4s3)n2)cc1 — remaining binding (binding, competition with immobilised ligand; 1 µM): 100%
Cc1c(NC(=O)c2cc(C(N)=O)nc3cc(F)ccc23)c(C(F)(F)F)nn1Cc1ccc(C#N)cc1 — remaining binding (cell-free assay, competition with immobilised ligand; 1 µM): 80%
CN(C)c1ncc(F)c(-c2cnn3ncccc23)n1 — remaining binding (binding; 1 µM): 100%
CO[C@H]1CC[C@H](CNc2ccc(S(=O)(=O)NC(=O)c3ccc(N4CCN(CC5=C(c6ccc(Cl)cc6)CC(C)(C)CC5)CC4)cc3Oc3cnc4[nH]ccc4c3)cc2[N+](=O)[O-])CC1 — remaining binding (cell-free assay, competition with immobilised ligand; 1 µM): 89%
Cc1cnn2ncc(-c3ccnc(N(C)C)n3)c2c1 — remaining binding (binding; 1 µM): 99%
Nc1ncc2c(n1)-c1c([nH]c3ccc(C#CC4CC4)cc13)CCCC2 — remaining binding (binding, competition with immobilised ligand; 1 µM): 98%
C[C@@H](c1ccc(-n2cnc3c(N)ncnc32)cc1)N1CCc2nn(C)c(Cc3ccccc3)c2C1=O — remaining binding (binding, competition with immobilised ligand; 0.1 µM): 100%
CS(=O)(=O)N1CCCC(NC(=O)[C@H](CCC2CCCCC2)NC(=O)c2ccc(CNc3ncnc4c3nnn4-c3ccccc3)cc2)C1 (stereo partly shown) — remaining binding (cell-free assay, competition with immobilised ligand; 0.1 µM): 90%
CN(CCCC(F)(F)F)c1nccc(-c2cnn3ncccc23)n1 — remaining binding (binding; 1 µM): 100%
CN(c1ccnc(CNc2nc(Nc3ccc4c(c3)CC(=O)N4)ncc2C(F)(F)F)n1)S(C)(=O)=O — remaining binding (cell-free assay, competition with immobilised ligand; 1 µM): 55%
CCN1CCN(Cc2ccc(C(=O)Nc3ccc(C)c(Oc4ccc5c(c4)CC(=O)N5)c3)cc2C(F)(F)F)CC1 — remaining binding (binding, competition with immobilised ligand; 1 µM): 100%
CN(C)c1nccc(-c2cnc3ncccn23)n1 — remaining binding (binding; 1 µM): 75%
Cc1cc(NC(=O)c2cccc(S(F)(F)(F)(F)F)c2)cc(-n2ccn3nc(-c4cccnc4)cc23)c1 — remaining binding (cell-free assay, competition with immobilised ligand; 1 µM): 60.3%
